ChEMBL document CHEMBL1122854, “Novel bis[1,6-dihydro-6,6-dimethyl-1,3,5-triazine-2,4-diamines] as antitrypanosomal agents” (1985)

Key:
Format in all cases: functional
[1] = test system: Trypanosoma brucei rhodesiense; assay: Antitrypanosomal activity was evaluated against Trypanosoma rhodesiense infections in mice, at dose 1.6 mg/kg, administered subcutaneously; details: route subcutaneous
How it was run: (§1)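 Six-week-old IUR/HA Swiss mice (30-32 g), 5 per dose, infected ip with 0.5 mL of a 1:50 000 dilution of heparinized heart blood from donor mice infected 3 days before (Wellcome CT strain). Single sc dose in peanut oil about 2 h post-inoculation. Deaths before day 4 counted toxic. ΔMST versus untreated controls; survivors at 30 days counted cured.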

[2] = test system: Trypanosoma brucei rhodesiense; assay: Antitrypanosomal activity against Trypanosoma rhodesiense infections in mice, 3.3 mg/kg administered subcutaneously; details: route subcutaneous; how it was run: as §1
Mus musculus [3] = assay: Antitrypanosomal activity was evaluated against Trypanosoma rhodesiense infections in mice, at dose 26 mg/kg, administered subcutaneously; Cures; details: route subcutaneous
How it was run: (§2)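 IUR/HA Swiss mice (six weeks old, 30-32 g) infected i.p. with Wellcome CT strain T. rhodesiense. A single subcutaneous dose in peanut oil was given about 2 h after inoculation, with five mice per dose level. Positive control was stilbamidine or 2-hydroxystilbamidine isethionate at 40 mg/kg. Deaths before day 4 were scored toxic, and 30-day survivors cured.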

Mus musculus [4] = assay: Antitrypanosomal activity was evaluated against Trypanosoma rhodesiense infections in mice, at dose 13 mg/kg, administered subcutaneously; Cures; details: route subcutaneous; how it was run: as §2
[5] = test system: Trypanosoma brucei rhodesiense; assay: Antitrypanosomal activity against Trypanosoma rhodesiense infections in mice, 6.6 mg/kg administered subcutaneously; details: route subcutaneous; how it was run: as §1
Mus musculus [6] = assay: Antitrypanosomal activity was evaluated against Trypanosoma rhodesiense infections in mice, at dose 6.6 mg/kg, administered subcutaneously; details: route subcutaneous; how it was run: as §2
Mus musculus [7] = assay: Antitrypanosomal activity was evaluated against Trypanosoma rhodesiense infections in mice, at dose 53 mg/kg, administered subcutaneously; Cures; details: route subcutaneous; how it was run: as §2
[8] = test system: Trypanosoma brucei rhodesiense; assay: Antitrypanosomal activity was evaluated against Trypanosoma rhodesiense infections in mice, at dose 106 mg/kg, administered subcutaneously; details: route subcutaneous; how it was run: as §2
[9] = test system: Trypanosoma brucei rhodesiense; assay: Anti-trypanosomal activity against Trypanosoma rhodesiense infections in mice, 26 mg/kg administered subcutaneously; details: route subcutaneous; how it was run: as §1
[10] = test system: Trypanosoma brucei rhodesiense; assay: (§3) Antitrypanosomal activity was evaluated against Trypanosoma rhodesiense infections in mice, at dose 53 mg/kg, administered subcutaneously; details: route subcutaneous; how it was run: as §1
Mus musculus [11] = assay: as §3; details: route subcutaneous; how it was run: as §2
[12] = test system: Trypanosoma brucei rhodesiense; assay: Antitrypanosomal activity against Trypanosoma rhodesiense infections in mice, 424 mg/kg administered subcutaneously; details: route subcutaneous; how it was run: as §2
Mus musculus [13] = assay: (§4) Antitrypanosomal activity was evaluated against Trypanosoma rhodesiense infections in mice, at dose 26 mg/kg, administered subcutaneously; details: route subcutaneous; how it was run: as §2
Mus musculus [14] = assay: Antitrypanosomal activity was evaluated against Trypanosoma rhodesiense infections in mice, at dose 106 mg/kg, administered orally; details: route oral
Mus musculus [15] = assay: Antitrypanosomal activity was evaluated against Trypanosoma rhodesiense infections in mice, at dose 26 mg/kg, administered orally; details: route oral
Mus musculus [16] = assay: Antitrypanosomal activity was evaluated against Trypanosoma rhodesiense infections in mice, at dose 424 mg/kg, administered orally; details: route oral
How it was run: (§5)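 Oral dosing of IUR/HA Swiss mice (six weeks old, 30-32 g) infected i.p. with Wellcome CT strain T. rhodesiense, with five mice per dose level. Survival was followed for 30 days. Deaths before day 4 were counted as toxic and 30-day survivors as cured. ΔMST is the difference in mean survival time between treated and control mice.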

Mus musculus [17] = assay: Antitrypanosomal activity was evaluated against Trypanosoma rhodesiense infections in mice, at dose 106 mg/kg, administered orally;Toxic; how it was run: as §5
Mus musculus [18] = assay: Antitrypanosomal activity was evaluated against Trypanosoma rhodesiense infections in mice, at dose 13 mg/kg, administered subcutaneously; details: route subcutaneous; how it was run: as §2
Mus musculus [19] = assay: Antitrypanosomal activity was evaluated against Trypanosoma rhodesiense infections in mice, at dose 3.3 mg/kg, administered subcutaneously;Toxic; details: route subcutaneous; how it was run: as §2
[20] = test system: Trypanosoma brucei rhodesiense; assay: as §4; details: route subcutaneous; how it was run: as §2
Mus musculus [21] = assay: (§6) Antitrypanosomal activity was evaluated against Trypanosoma rhodesiense infections in mice, at dose 26 mg/kg, administered subcutaneously;Cures; details: route subcutaneous; how it was run: as §2
Mus musculus [22] = assay: Antitrypanosomal activity was evaluated against Trypanosoma rhodesiense infections in mice, at dose 6.6 mg/kg, administered subcutaneously;Cures; details: route subcutaneous; how it was run: as §2
Mus musculus [23] = assay: Antitrypanosomal activity was evaluated against Trypanosoma rhodesiense infections in mice, at dose 1.6 mg/kg, administered subcutaneously;Cures; details: route subcutaneous; how it was run: as §2
Mus musculus [24] = assay: Antitrypanosomal activity was evaluated against Trypanosoma rhodesiense infections in mice, at dose 13 mg/kg, administered subcutaneously;Cures; details: route subcutaneous; how it was run: as §2
Mus musculus [25] = assay: Antitrypanosomal activity was evaluated against Trypanosoma rhodesiense infections in mice, at dose 106 mg/kg, administered subcutaneously;Cures; details: route subcutaneous; how it was run: as §2
Mus musculus [26] = assay: Antitrypanosomal activity was evaluated against Trypanosoma rhodesiense infections in mice, at dose 212 mg/kg, administered subcutaneously;Cures; details: route subcutaneous; how it was run: as §2
Mus musculus [27] = assay: Antitrypanosomal activity was evaluated against Trypanosoma rhodesiense infections in mice, at dose 424 mg/kg, administered subcutaneously;Toxic; details: route subcutaneous; how it was run: as §2
Mus musculus [28] = assay: Antitrypanosomal activity was evaluated against Trypanosoma rhodesiense infections in mice, at dose 424 mg/kg, administered subcutaneously;Cures; details: route subcutaneous; how it was run: as §2
Mus musculus [29] = assay: Antitrypanosomal activity was evaluated against Trypanosoma rhodesiense infections in mice, at dose 106 mg/kg, administered subcutaneously; Cures; details: route subcutaneous; how it was run: as §2
[30] = test system: Trypanosoma brucei rhodesiense; assay: (§7) Antitrypanosomal activity was evaluated against Trypanosoma rhodesiense infections in mice, at dose 212 mg/kg, administered subcutaneously; details: route subcutaneous; how it was run: as §1
Mus musculus [31] = assay: Antitrypanosomal activity was evaluated against Trypanosoma rhodesiense infections in mice, at dose 53 mg/kg, administered subcutaneously;Cures; details: route subcutaneous; how it was run: as §2
Mus musculus [32] = assay: (§8) Antitrypanosomal activity was evaluated against Trypanosoma rhodesiense infections in mice, at dose 106 mg/kg, administered subcutaneously;Toxic; details: route subcutaneous; how it was run: as §2
Mus musculus [33] = assay: Antitrypanosomal activity was evaluated against Trypanosoma rhodesiense infections in mice, at dose 424 mg/kg, administered subcutaneously; Cures; details: route subcutaneous; how it was run: as §2
[34] = test system: Trypanosoma brucei rhodesiense; assay: Antitrypanosomal activity against Trypanosoma rhodesiense infections in mice, 106 mg/kg administered subcutaneously; details: route subcutaneous; how it was run: as §1
Mus musculus [35] = assay: as §7; details: route subcutaneous; how it was run: as §2
[36] = test system: Trypanosoma brucei rhodesiense; assay: as §8; details: route subcutaneous; how it was run: as §2
Mus musculus [37] = assay: Antitrypanosomal activity was evaluated against Trypanosoma rhodesiense infections in mice, at dose 53 mg/kg, administered subcutaneously;Toxic; details: route subcutaneous; how it was run: as §2
Mus musculus [38] = assay: Antitrypanosomal activity was evaluated against Trypanosoma rhodesiense infections in mice, at dose 212 mg/kg, administered subcutaneously;Toxic; details: route subcutaneous; how it was run: as §2
Mus musculus [39] = assay: Antitrypanosomal activity was evaluated against Trypanosoma rhodesiense infections in mice, at dose 1.6mg/kg, administered subcutaneously;Cures; how it was run: as §2
Mus musculus [40] = assay: Antitrypanosomal activity was evaluated against Trypanosoma rhodesiense infections in mice, at dose 3.3 mg/kg, administered subcutaneously;Cures; details: route subcutaneous; how it was run: as §2
Mus musculus [41] = assay: as §6; details: route subcutaneous; how it was run: as §1; remark: listed apart in the source
Mus musculus [42] = assay: Antitrypanosomal activity was evaluated against Trypanosoma rhodesiense infections in mice, at dose 26 mg/kg, administered subcutaneously;Toxic; details: route subcutaneous; how it was run: as §2

Compound: CC1(C)N=C(N)N=C(N)N1c1ccc(OCOc2ccc(N3C(N)=NC(N)=NC3(C)C)cc2)cc1.Cl.Cl
- Delta MST [1]: 1 days
- Delta MST [2]: 1.2 days
- Cures (Mus musculus [3]): 3
- Cures (Mus musculus [4]): 3
- Delta MST [5]: 2.3 days
- Cures (Mus musculus [6]): 1
- Cures (Mus musculus [7]): 1
- Toxic [8]: 5
- Delta MST [9]: 1.8 days
- Delta MST [10]: 9 days
- Toxic (Mus musculus [11]): 2
- Toxic [12]: 5

Compound: Cc1ccc(N2C(N)=NC(N)=NC2(C)C)cc1N1C(N)=NC(N)=NC1(C)C.Cl.Cl
- Delta MST [1]: 0.2 days
- Toxic (Mus musculus [13]): 2
- Delta MST [2]: 0.2 days
- Delta MST [5]: 0 days
- Toxic [8]: 5
- Delta MST [9]: -0.1 days
- Toxic [12]: 5

Compound: CC1(C)N=C(N)N=C(N)N1c1ccc(Oc2ccc(Oc3ccc(N4C(N)=NC(N)=NC4(C)C)cc3)cc2)cc1.Cl.Cl
- Delta MST (Mus musculus [14]): 1.9 days
- Delta MST (Mus musculus [15]): 0.5 days
- Toxic (Mus musculus [16]): 5
- Toxic (Mus musculus [17]): 4

Compound: CC1(C)N=C(N)N=C(N)N1c1ccc(OCCCOc2ccc(N3C(N)=NC(N)=NC3(C)C)cc2)cc1.Cl.Cl
- Toxic (Mus musculus [18]): 5
- Delta MST [1]: 0 days
- Toxic (Mus musculus [19]): 1
- Toxic [20]: 5
- Delta MST [2]: 0 days
- Toxic (Mus musculus [6]): 5
- Toxic [8]: 5
- Toxic [12]: 5

Compound: CC1(C)N=C(N)N=C(N)N1c1ccc(/C=C/c2ccc(N3C(N)=NC(N)=NC3(C)C)cc2)cc1.Cl.Cl
- Cures (Mus musculus [21]): 3
- Cures (Mus musculus [22]): 3
- Cures (Mus musculus [23]): 1
- Cures (Mus musculus [24]): 5
- Cures (Mus musculus [25]): 3
- Cures (Mus musculus [7]): 5
- Cures (Mus musculus [26]): 4

Compound: Cl.Cl.NC1=NC(c2ccccc2)N(c2ccc(CCc3ccc(N4C(N)=NC(N)=NC4c4ccccc4)cc3)cc2)C(N)=N1 (stereo not given)
- Cures (Mus musculus [21]): 1
- Toxic (Mus musculus [27]): 2
- Delta MST [2]: 0.4 days
- Cures (Mus musculus [28]): 3
- Delta MST [5]: 0 days
- Cures (Mus musculus [7]): 5
- Delta MST [9]: 4.1 days
- Cures (Mus musculus [29]): 5
- Cures (Mus musculus [26]): 4
- Delta MST [30]: 2.2 days

Compound: CC1(C)N=C(N)N=C(N)N1c1ccc(Cc2ccc(N3C(N)=NC(N)=NC3(C)C)cc2)cc1.Cl.Cl
- Cures (Mus musculus [21]): 1
- Cures (Mus musculus [31]): 2
- Toxic (Mus musculus [32]): 2
- Cures (Mus musculus [33]): 5
- Delta MST [34]: 8 days
- Toxic (Mus musculus [35]): 5
- Delta MST [9]: 4 days
- Delta MST [10]: 6.5 days

Compound: CC1(C)N=C(N)N=C(N)N1c1ccc2c(c1)Cc1cc(N3C(N)=NC(N)=NC3(C)C)ccc1-2.Cl.Cl
- Delta MST [1]: 3 days
- Cures (Mus musculus [31]): 4
- Toxic [36]: 3
- Delta MST [34]: 2 days
- Cures (Mus musculus [22]): 2
- Toxic (Mus musculus [37]): 1
- Delta MST [2]: 4 days
- Delta MST [5]: 4.3 days
- Cures (Mus musculus [24]): 3
- Cures (Mus musculus [25]): 1
- Delta MST [9]: 4.5 days
- Toxic (Mus musculus [38]): 4
- Cures (Mus musculus [39]): 1
- Cures (Mus musculus [40]): 1
- Delta MST (Mus musculus [41]): 3 days
- Delta MST [30]: 26 days
- Toxic [12]: 5

Compound: Cc1cc(N2C(N)=NC(N)=NC2(C)C)ccc1CCc1ccc(N2C(N)=NC(N)=NC2(C)C)cc1C.Cl.Cl
- Delta MST [1]: 0.8 days
- Toxic (Mus musculus [42]): 3
- Delta MST [2]: 0.4 days
- Delta MST [5]: 1 days
- Toxic [8]: 5
- Delta MST [9]: 1.4 days
- Toxic [12]: 5
